Source: ChEMBL document CHEMBL1147367, “Bioactive furanonaphthoquinones from Crescentia cujete” (J Nat Prod, 1993)
Converted amounts (≈) assume the structure as drawn.

How the values were obtained:
Vero = test: Cytotoxicity against african green monkey Vero cells; format: cell-based; conditions: Chlorocebus sabaeus
Procedure, shortened: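 Vero cells exposed to compound for 72 h; viability read by XTT staining; IC50 given in μg/ml.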

Saccharomyces cerevisiae [1] = test: DNA damaging activity against DNA repair-deficient RS 322YK (rad 52Y) yeast assessed as drug level required to produce 12 mm zone of inhibition; format: functional
Procedure, shortened: (§1)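 Agar well-diffusion test on yeast: sample placed in 100 μl wells and growth-inhibition zones measured. Potency given as IC12 in μg/ml, the concentration giving a 12 mm inhibition zone. rad 52 strain RS 322 YK lacks the recombination pathway for double-strand-break repair. RS 188 N is the repair-proficient RAD+ counterpart.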

Saccharomyces cerevisiae [2] = test: DNA damaging activity against RS 188N (RAD+) yeast assessed as drug level required to produce 12 mm zone of inhibition; format: functional; procedure, shortened: as §1

Row | SMILES | IC50 (Vero) | IC12 (Saccharomyces cerevisiae [1]) | IC12 (Saccharomyces cerevisiae [2])
1 | CC(O)c1cc2c(o1)C(=O)c1ccccc1C2=O (stereo not given) | 0.41 µg/mL (≈ 1.69 µM) | 14 µg/mL | 180 µg/mL
2 | CC(O)c1cc2c(o1)C(=O)c1cccc(O)c1C2=O (stereo not given) | 0.21 µg/mL (≈ 0.813 µM) | 3 µg/mL | 10 µg/mL
3 | C=C(C)C1CC2=C(O1)C(=O)c1cccc(O)c1C2=O (stereo not given) |  | 80 µg/mL | 140 µg/mL
4 | C=C(C)[C@@H]1OC2=C(C(=O)c3c(ccc(OC)c3OC)C2=O)[C@@H]1O | 3.7 µg/mL (≈ 11.7 µM) | 47 µg/mL | > 1000 µg/mL
5 | C=C(C)[C@H]1CC2=C(O1)C(=O)c1cccc(OC)c1C2=O | 4.3 µg/mL (≈ 15.9 µM) | 48 µg/mL | 280 µg/mL
6 | C=C(C)[C@H]1CC2=C(O1)C(=O)c1ccc(OC)c(OC)c1C2=O | 4.7 µg/mL (≈ 15.7 µM) | 33 µg/mL | 120 µg/mL
7 | CC[C@@]1(O)C(=O)OCc2c1cc1n(c2=O)Cc2cc3ccccc3nc2-1 [CAMPTOTHECIN] | 0.054 µg/mL (≈ 0.155 µM) | 0.6 µg/mL | 110 µg/mL
